Activity calls are given as the source filed them. The calls are words filed in the database; no cut-off is given here.
What was measured:
[1] = Solubility of the compound; assay type: physicochemical
L1210 [2] = experiment: Antileukemic activity against mouse L1210 cells allografted in BDF1 mouse assessed as host survival at 5.74 umol/kg, ip after 30 days; assay type: functional, organism-based
Method in brief: (§1)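 BDF1 mice, 5 weeks old, were inoculated ip with 5×10^5 L1210 cells in 0.1 ml saline. Test groups were 4 male and 4 female mice; controls were 5 male and 5 female. Insoluble compounds were suspended in vehicle. Dosing was ip, either once on the day after inoculation or daily for 5 days. Read-out was increase in life span over controls. Mice alive beyond 30 days were counted as 30 days and scored as survivors.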

L1210 [3] = experiment: Antileukemic activity against mouse L1210 cells allografted in BDF1 mouse assessed as host survival at 26.3 umol/kg, ip after 30 days; assay type: functional, organism-based; method in brief: as §1
L1210 [4] = experiment: Antileukemic activity against mouse L1210 cells allografted in BDF1 mouse assessed as increase in life span of host at 5.74 umol/kg, ip relative to control; assay type: functional
Method in brief: (§2)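 BDF1 mice, 5 weeks old, were inoculated ip with 5×10^5 L1210 cells; test groups had 4 males and 4 females, controls 5 males and 5 females. A single ip dose was given on the day after inoculation, as a suspension in vehicle for the insoluble compounds. Read-out was increase in life span over controls, with survivors past 30 days counted as 30 days.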

L1210 [5] = experiment: Antileukemic activity against mouse L1210 cells allografted in BDF1 mouse assessed as increase in life span of host at 144 umol/kg, ip relative to control; assay type: functional; method in brief: as §1
L1210 [6] = experiment: Antileukemic activity against mouse L1210 cells allografted in BDF1 mouse assessed as increase in life span of host at 71.8 umol/kg, ip relative to control; assay type: functional; method in brief: as §2
L1210 [7] = experiment: Antileukemic activity against mouse L1210 cells allografted in BDF1 mouse assessed as increase in life span of host at 287 umol/kg, ip relative to control; assay type: functional; method in brief: as §2
L1210 [8] = experiment: Antileukemic activity against mouse L1210 cells allografted in BDF1 mouse assessed as host survival at 287 umol/kg, ip after 30 days; assay type: functional, organism-based; method in brief: as §1
L1210 [9] = experiment: Antileukemic activity against mouse L1210 cells allografted in BDF1 mouse assessed as increase in life span of host at 28.7 umol/kg, ip relative to control; assay type: functional; method in brief: as §2
L1210 [10] = experiment: Antileukemic activity against mouse L1210 cells allografted in BDF1 mouse assessed as increase in life span of host at 26.3 umol/kg, ip relative to control; assay type: functional; method in brief: as §2
L1210 [11] = experiment: Antileukemic activity against mouse L1210 cells allografted in BDF1 mouse assessed as host survival at 28.7 umol/kg, ip after 30 days; assay type: functional, organism-based; method in brief: as §1
Mus musculus = organism: Mus musculus; experiment: Toxicity in mouse L1210 cells allografted BDF1 mouse; assay type: organism-based
L1210 [12] = experiment: Antileukemic activity against mouse L1210 cells allografted in BDF1 mouse assessed as increase in life span of host at 4.87 umol/kg, ip relative to control; assay type: functional; method in brief: as §2
L1210 [13] = experiment: Antileukemic activity against mouse L1210 cells allografted in BDF1 mouse assessed as increase in life span of host at 27.9 umol/kg, ip relative to control; assay type: functional; method in brief: as §2
L1210 [14] = experiment: Antileukemic activity against mouse L1210 cells allografted in BDF1 mouse assessed as increase in life span of host at 69.8 umol/kg, ip relative to control; assay type: functional; method in brief: as §2
L1210 [15] = experiment: Antileukemic activity against mouse L1210 cells allografted in BDF1 mouse assessed as host survival at 4.87 umol/kg, ip after 30 days; assay type: functional, organism-based; method in brief: as §1
L1210 [16] = experiment: Antileukemic activity against mouse L1210 cells allografted in BDF1 mouse assessed as increase in life span of host at 61 umol/kg, ip relative to control; assay type: functional; method in brief: as §2
L1210 [17] = experiment: Antileukemic activity against mouse L1210 cells allografted in BDF1 mouse assessed as increase in life span of host at 24.4 umol/kg, ip relative to control; assay type: functional; method in brief: as §2
L1210 [18] = experiment: Antileukemic activity against mouse L1210 cells allografted in BDF1 mouse assessed as host survival at 61 umol/kg, ip after 30 days; assay type: functional, organism-based; method in brief: as §1
L1210 [19] = experiment: Antileukemic activity against mouse L1210 cells allografted in BDF1 mouse assessed as host survival at 45.7 umol/kg, ip after 30 days; assay type: functional, organism-based; method in brief: as §1
L1210 [20] = experiment: Antileukemic activity against mouse L1210 cells allografted in BDF1 mouse assessed as increase in life span of host at 45.7 umol/kg, ip relative to control; assay type: functional; method in brief: as §2
L1210 [21] = experiment: Antileukemic activity against mouse L1210 cells allografted in BDF1 mouse assessed as host survival at 13.8 umol/kg, ip qd for 5 days measured after 30 days; assay type: functional, organism-based; method in brief: as §1
L1210 [22] = experiment: Antileukemic activity against mouse L1210 cells allografted in BDF1 mouse assessed as host survival at 5.56 umol/kg, ip qd for 5 days measured after 30 days; assay type: functional, organism-based; method in brief: as §1
L1210 [23] = experiment: Antileukemic activity against mouse L1210 cells allografted in BDF1 mouse assessed as host survival at 139 umol/kg, ip after 30 days; assay type: functional, organism-based; method in brief: as §1
L1210 [24] = experiment: Antileukemic activity against mouse L1210 cells allografted in BDF1 mouse assessed as host survival at 5.56 umol/kg, po qd for 4 days measured after 30 days; assay type: functional, organism-based
L1210 [25] = experiment: Antileukemic activity against mouse L1210 cells allografted in BDF1 mouse assessed as host survival at 13.8 umol/kg, po qd for 4 days measured after 30 days; assay type: functional, organism-based
L1210 [26] = experiment: Antileukemic activity against mouse L1210 cells allografted in BDF1 mouse assessed as host survival at 27.8 umol/kg, po qd for 4 days measured after 30 days; assay type: functional, organism-based
L1210 [27] = experiment: Antileukemic activity against mouse L1210 cells allografted in BDF1 mouse assessed as host survival at 27.8 umol/kg, ip after 30 days; assay type: functional, organism-based; method in brief: as §1
L1210 [28] = experiment: Antileukemic activity against mouse L1210 cells allografted in BDF1 mouse assessed as host survival at 1.11 umol/kg, sc qd for 5 days measured after 30 days; assay type: functional, organism-based
L1210 [29] = experiment: Antileukemic activity against mouse L1210 cells allografted in BDF1 mouse assessed as host survival at 1.11 umol/kg, ip qd for 5 days measured after 30 days; assay type: functional, organism-based; method in brief: as §1
L1210 [30] = experiment: Antileukemic activity against mouse L1210 cells allografted in BDF1 mouse assessed as host survival at 13.8 umol/kg, sc qd for 5 days measured after 30 days; assay type: functional, organism-based
L1210 [31] = experiment: Antileukemic activity against mouse L1210 cells allografted in BDF1 mouse assessed as host survival at 5.21 umol/kg, ip after 30 days; assay type: functional, organism-based; method in brief: as §1
L1210 [32] = experiment: Antileukemic activity against mouse L1210 cells allografted in BDF1 mouse assessed as host survival at 5.56 umol/kg, sc qd for 5 days measured after 30 days; assay type: functional, organism-based
L1210 [33] = experiment: Antileukemic activity against mouse L1210 cells allografted in BDF1 mouse assessed as host survival at 27.8 umol/kg, sc qd for 5 days measured after 30 days; assay type: functional, organism-based
L1210 [34] = experiment: Antileukemic activity against mouse L1210 cells allografted in BDF1 mouse assessed as host survival at 278 umol/kg, ip after 30 days; assay type: functional, organism-based; method in brief: as §1

In the case of `CCC1(O)C(=O)OCc2c1cc1n(c2=O)Cc2cc3ccccc3nc2-1` (racemic), the solubility [1] was “Insoluble”, the Activity (L1210 [2]) was “inactive” and the Activity (L1210 [3]) was “inactive”. For the same compound, the ILS at 5.74 µmol/kg (L1210 [4]) was 16%, the ILS at 144 µmol/kg (L1210 [5]) was greater than 60% and the ILS at 71.8 µmol/kg (L1210 [6]) was greater than 155%. For the same compound, the ILS at 287 µmol/kg (L1210 [7]) was -43%, the Activity (L1210 [8]) was “inactive” and the ILS at 28.7 µmol/kg (L1210 [9]) was 84%. The ILS at 26.3 µmol/kg (L1210 [10]) was 6% and the Activity (L1210 [11]) was “inactive”.
With `C#CCC1(O)C(=O)OCc2c1cc1n(c2=O)Cc2cc3ccccc3nc2-1` (racemic) the solubility [1] was “Insoluble”, the Activity (Mus musculus) was “Toxic” and the ILS at 4.87 µmol/kg (L1210 [12]) was 58%. For the same compound, the ILS at 27.9 µmol/kg (L1210 [13]) was greater than 117%, the ILS at 69.8 µmol/kg (L1210 [14]) was greater than 149% and the Activity (L1210 [15]) was “inactive”.
With `O=C1OCc2c(cc3n(c2=O)Cc2cc4ccccc4nc2-3)C1(O)Cc1ccccc1` (racemic) the ILS at 61 µmol/kg (L1210 [16]) was -34%, the ILS at 24.4 µmol/kg (L1210 [17]) was greater than 171% and the Activity (L1210 [18]) was “inactive”. The solubility [1] was “Insoluble”, the Activity (Mus musculus) was “Toxic” and the Activity (L1210 [19]) was “inactive”. The ILS at 45.7 µmol/kg (L1210 [20]) was 12%.
With `C=CCC1(O)C(=O)OCc2c1cc1n(c2=O)Cc2cc3ccccc3nc2-1` (racemic) the Activity (L1210 [21]) was “inactive”, the Activity (L1210 [22]) was “inactive” and the Activity (L1210 [23]) was “inactive”. For the same compound, the Activity (L1210 [24]) was “inactive”, the Activity (L1210 [25]) was “inactive” and the Activity (L1210 [26]) was “inactive”. The Activity (L1210 [27]) was “inactive”, the Activity (L1210 [2]) was “inactive” and the Activity (L1210 [28]) was “inactive”. The Activity (L1210 [29]) was “inactive”, the Activity (L1210 [30]) was “inactive” and the Activity (L1210 [31]) was “inactive”. For the same compound, the Activity (L1210 [32]) was “inactive”, the Activity (L1210 [33]) was “inactive” and the Activity (L1210 [34]) was “inactive”.
